Assay outcomes: PubChem, several laboratories
HIV Rev-RRE inh: HIV-1 Rev-RRE binding inhibitors, primary screen, biochemical, FRET, protein-RNA interaction; AID 704, 2007; P05866; Rev peptide-RRE RNA binding; 0.79% of 97,000 active; inhibition, % at 8 µM;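 active = inhibition above the screen-wide mean plus 3 SD, cut at about 35% in these data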;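 note: 0% = median DMSO wells and 100% = median Neomycin B control wells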
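assay system = Cy5-tagged RRE RNA duplex with fluorescein-tagged Rev peptide | incubation = 5 + 15 min at 25 °C | also added = labelled Rev peptide | measure = % inhibition of FRET ratio versus controls | benchmarks = DMSO wells as 0% and neomycin B wells as 100% inhibition | measured by = FRET fluorescence readout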
Cav3 T inh: Cav3.2 calcium influx blockers – cell-based, Fluo-4 calcium fluorescence, FDSS, MLSMR library, primary screen | 4% of 100,000 active | Cav3.2-expressing cells; active compounds read low | AID 449739, 2010 | B-score at 10 µM | Voltage-dependent T-type calcium channel subunit alpha-1H (Homo sapiens), O95180;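 active = single-dose well whose peak fluorescence ratio is a statistical outlier from its plate by either plate-standardised score or position-corrected B-score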
CYP2C19 inh: blockers of cytochrome P450 2C19 activity – biochemical, luminescence, ADME assay, primary screen; P33261; CYP2C19 Supersomes, luciferin-H EGE luminescence, 30 min; inhibition, % at 5 µM; 21% of 96,000 active;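 active = CYP2C19 inhibition above a set limit at 5 µM in the primary screen, cut at about 50% in these data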;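 note: plate controls were negative control wells for no effect and 2.5 mM tranylcypromine positive control for full effect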
Target sequence (P33261 whole entry, looked up): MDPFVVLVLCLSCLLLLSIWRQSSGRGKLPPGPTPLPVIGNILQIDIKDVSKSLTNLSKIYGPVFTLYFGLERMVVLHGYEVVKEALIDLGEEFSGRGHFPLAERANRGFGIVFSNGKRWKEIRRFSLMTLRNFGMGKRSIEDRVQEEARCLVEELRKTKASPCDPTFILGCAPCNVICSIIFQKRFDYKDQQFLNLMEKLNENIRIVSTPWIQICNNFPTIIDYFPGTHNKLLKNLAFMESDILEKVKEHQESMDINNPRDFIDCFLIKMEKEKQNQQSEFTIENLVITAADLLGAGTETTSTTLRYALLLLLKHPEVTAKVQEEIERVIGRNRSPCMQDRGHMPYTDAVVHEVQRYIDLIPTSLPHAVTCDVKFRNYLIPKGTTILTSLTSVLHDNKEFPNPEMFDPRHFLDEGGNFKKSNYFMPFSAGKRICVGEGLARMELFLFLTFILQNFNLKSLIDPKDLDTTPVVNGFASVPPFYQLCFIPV
CYP2C19 activ: human CYP2C19 activators, primary screen, biochemical, luminescence | recombinant CYP2C19, luciferin-H EGE luminescence; active compounds read high; 0 = fully inhibited enzyme, 1 = untreated enzyme | activation factor at 5 µM | 96,000 tested, under 10 active | AID 1025, 2008;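 active = activation factor of at least 2 at 5 µM in the primary screen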;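 note: 0 = wells with 2.5 mM tranylcypromine and 1 = vehicle-only wells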
CYP2C9 activ: human CYP2C9 activators, primary screen, biochemical, luminescence. activation factor at 5 µM. 1.4% of 96,000 active. recombinant CYP2C9, luciferin-H conversion; active compounds read high; factor 1 = untreated enzyme, 0 = blocked;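 active = activation factor of 2 or more for CYP2C9 at a 5 µM dose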;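 note: 0 = sulfaphenazole-blocked wells and 1 = vehicle-only wells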
CYP2C9 inh: blockers of cytochrome P450 2C9 activity – biochemical, luminescence, ADME assay, primary screen; P11712; CYP2C9 Supersomes, luciferin-H conversion; inhibition, % at 5 µM; 20% of 96,000 active;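 active = blocking of liver enzyme CYP2C9 beyond about 50% at 5 µM, limit read from the data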
* = called active by the depositor; nt = no result shown; [ ] = another dose, or the depositor's remark. Compounds with a hit are over-represented: about 27% of the library has one in this group of screens.

SMILES	HIV Rev-RRE inh	Cav3 T inh	CYP2C19 inh	CYP2C19 activ	CYP2C9 activ	CYP2C9 inh
N#CC1=C(Nc2ccccc2)SC=C(c2ccc(F)cc2)N=C1N1CCOCC1	-2.5	nt	-2.0	1	0.9	10.9
Cc1nc(C(=O)NC2CCCCC2)sc1C1(C)CC(c2cccnc2)=NO1 (stereo not given)	nt	-1.11	nt	nt	nt	nt
ONC(=Nc1ccc(Cl)cc1)c1ccccc1	6.0	nt	91.2*	0.1	0.8	23.7
COc1ccc(-c2c(C)nn3c(N4CCC(C(=O)NCCN(C)C)CC4)cc(C)nc23)cc1OC	nt	3.13*	-10.4	1.1	1	-3.7
Cc1onc(-c2ccccc2Cl)c1C(=O)N1CCN(C/C=C/c2ccccc2)CC1	nt	-2.76	5.2	0.9	1	-2.6
COCCCNC(=S)NC1CC2CCCC(C1)N2Cc1cccs1 (stereo not given)	2.9	1.28	1.4	1	0.9	14.5
Cc1nc(-c2cccc(S(=O)(=O)N3CC(C)CC(C)C3)c2)cs1 (stereo not given)	8.4	-2.61	-7.7	1.1	1.1	-7.5
O=c1ccn(CCOc2ccc(Cl)cc2)c(=O)[nH]1	2.0	0.249	59.4*	0.4	0.6	42.3
CCn1c(COc2ccccc2C)nnc1SCC(=O)CC(=O)Nc1ccccc1OC	5.1	-4.93*	43.4	0.6	2.5*	-154.7
COc1ccc(NC(=O)NC(C(F)(F)F)C(F)(F)F)cc1	0.8	0.17	3.4	1	1.1	-9.5
COc1ccc(-n2nc(C(=O)O)nc2-c2ccccc2)cc1	4.7	nt	3.8	1	1.1	-11.2
O=C(NCCOC(=O)c1ccc(C(=O)OCCNC(=O)c2ccccc2)o1)c1ccccc1	3.2	-0.0147	35.5	0.6	0.2	83.4*
CN1C(=O)C2ON(c3ccccc3)C(c3cccs3)C2C1=O (stereo not given)	7.2	0.176	59.3*	0.4	0.7	33.4
Cc1cc(/C=N/n2cnnc2)c(C)n1-c1ccc(OCc2ccc(F)cc2)cc1	-0.3	nt	25.5	0.7	0.8	17.4
COc1cccc(-n2nc(-c3ccnn3-c3ccccc3)c(=O)n(C)c2=O)c1	4.8	1.94	61.7*	0.4	0.6	38.7
C#CCOCCOCCOCCNc1nc(N2CCN(C(=O)[C@H]([C@@H](C)CC)n3cc([C@@H](N)Cc4ccc(O)cc4)nn3)CC2)nc(N2CCN(C(=O)[C@H]([C@@H](C)CC)n3cc([C@@H](N)Cc4ccc(O)cc4)nn3)CC2)n1	nt	0.00441	nt	nt	nt	nt
Cc1cccc(NC(=O)CSc2nnc(C)n2Cc2ccccc2)c1	5.4	-0.493	59.0*	0.4	1	-4.8
COC(=O)c1ccccc1NC(=O)CN(C)S(=O)(=O)c1ccc(OC)cc1	12.9	-0.207	72.5*	0.3	1	-3.3
O=C(NCc1ccccc1)C(c1ccccc1)N(Cc1ccc2c(c1)OCO2)C(=O)Cc1cccs1 (stereo not given)	11.2	-1.86*	nt	nt	nt	nt
O=C(N/N=C/c1c(Nc2cccc(C(F)(F)F)c2)nc2ccccn2c1=O)c1ccccc1	5.4	-0.851	19.3	0.8	0.9	10.5
Cc1cc(C)cc(N(CC(=O)NC2CCCCC2)C(=O)c2ccc(C)s2)c1	0.6	-2.27	26.5	0.7	1.1	-5.1
Cc1ccc(-c2noc(CCC(=O)N3CCCc4ccccc43)n2)cc1	9.7	-1.71	84.8*	0.2	0	95.1*
Cc1ccc(CSCCNS(C)(=O)=O)cc1	5.9	1.18	21.4	0.8	0.8	19.6
COc1ccccc1C(O)Cc1nc2ccccc2n1C (stereo not given)	10.6	-0.44	95.0*	0.1	0.9	7.8
CN(Cc1ccccc1)S(=O)(=O)c1cccc2cccnc12	28.1	-1.16	79.7*	0.2	3*	-203.3
C/C(=N/NS(=O)(=O)c1ccc(C)cc1)c1cccc(NC(=O)c2cccc(Cl)c2)c1	5.3	-1.52	-2.8	1	1	3.1
COc1ccc(-c2csc(NC(C)c3nc4cc(C(F)(F)F)ccc4n3CCOCCO)n2)cc1 (stereo not given)	nt	-1.29	nt	nt	nt	nt
COc1ccc(C)cc1S(=O)(=O)N(CC(=O)O)c1ccc(C)cc1	3.0	-0.621	14.7	0.9	0.6	36.5
COC(=O)N1CC(C)N(C(=O)OC)CC1C (stereo not given)	nt	0.117	12.9	0.9	1	3.5
O=C(NC1CCCC1)C(c1c[nH]c2ccccc12)N(C(=O)Cn1nnc(-c2ccc(Cl)cc2)n1)c1ccccc1 (stereo not given)	2.1	-4.63	30.3	0.7	0.3	67.2*
